# Assay results of several laboratories.
# Compare with care: the assays were run in different laboratories.
# Target: Protein kinase C alpha type (PRKCA, Homo sapiens, UniProt P17252)
SMILES,assay,conditions,measurement,result
CCCOc1ccc(OC)c(F)c1C(=O)c1ccc(C(=O)N[C@@H]2CNC[C@H]2NC(=O)c2ccc3[nH]ncc3c2)cc1,"enzyme activity, inhibitor",10 µM,remaining activity,92%
O=C(Nc1cnn(-c2csc(C(=O)NC3COC3)c2)c1)Nc1ccccc1Cl,"enzyme activity, inhibitor",5 µM,remaining activity,101%
O=C1Nc2ccc(Cl)cc2C1=Cc1cc(Cl)c(O)c(Cl)c1,cell-free assay,0.5 µM,remaining signal,105%
O=C(CSc1nc2nccnc2c(=O)n1CCc1ccccc1)Nc1nccs1,"enzyme activity, inhibitor",10 µM,inhibition,15%
Cc1cnc(NC2CCOCC2)nc1-n1cnc(C(=O)NC(CN)c2cc(F)cc(Cl)c2)c1 (stereo not shown),"enzyme activity, inhibitor, radiometric",1 µM,remaining activity,100%
FC(F)c1nc2ccccc2n1-c1nc(N2CCOCC2)nc(N2CCOCC2)n1,"enzyme activity, inhibitor",10 µM,remaining activity,86%
COc1cc(Cl)c(C(=O)N[C@@H](CN[C@H]2CC[C@@H](N)CC2)Cc2ccc(C#N)cc2)cc1-c1ccc(CN[C@H](C)c2ccc(C)cc2)o1,"enzyme activity, inhibitor",1 µM,remaining activity,97%
CC(C)(C)c1nc(-c2cccc(NS(=O)(=O)c3c(F)cccc3F)c2F)c(-c2ccnc(N)n2)s1,"enzyme activity, inhibitor, radiometric",1 µM,remaining activity,100%
CC(C)c1ccc(NC(=O)c2cccs2)c(-c2nc3ccccc3[nH]c2=O)c1,"enzyme activity, inhibitor",1 µM,activity vs control,100%
CNC(=O)c1cc(Oc2ccc(NC(=O)Nc3ccc(Cl)c(C(F)(F)F)c3)cc2)ccn1,cell-free assay,0.5 µM,remaining signal,96.8%
CN1CC(Oc2cnc(C#N)cc2-c2ccn3nc(NC(=O)C4CC4)cc3c2)C1,"enzyme activity, inhibitor",1 µM,inhibition,2%
Cc1ccc(-n2nc(C(C)(C)C)cc2NC(=O)Nc2ccc(OCCN3CCOCC3)c3ccccc23)cc1,"enzyme activity, inhibitor",10 µM,inhibition,9%
CCN(CC)CCNC(=O)c1c(C)[nH]c(/C=C2\C(=O)Nc3ccc(F)cc32)c1C,"enzyme activity, inhibitor",1 µM,remaining activity,102%
Cc1cc(NC(=O)c2cccc3cc(-c4cccc5[nH]nc(N)c45)ccc23)ccc1F,"enzyme activity, inhibitor",0.1 µM,activity vs control,95%
CN(C)C[C@H]1CCn2c(c(C3=C(c4cn(C)c5ccccc45)C(=O)NC3=O)c3ccccc32)C1,cell-free assay,0.5 µM,remaining signal,2.58%
CCN(CC)CCNC(=O)c1c(C)[nH]c(/C=C2\C(=O)Nc3ccc(F)cc32)c1C,"enzyme activity, inhibitor",10 µM,inhibition,11%
Cc1[nH]c(/C=C2\C(=O)Nc3ccc(F)cc32)c(C)c1C(=O)N[C@H]1CCN(C(=O)N(C)C)C1,"enzyme activity, inhibitor",0.1 µM,remaining activity,108%
CCN(CC)c1ccc(C2=NNC(=O)CC2C)cc1[N+](=O)[O-] (stereo not shown),"enzyme activity, inhibitor",10 µM,remaining activity,21%
FC(F)(F)Oc1cccc(-c2cnc3ccc(-c4ccncc4)nn23)c1,"enzyme activity, inhibitor, radiometric",1 µM,activity vs control,96%
CN(c1ncccc1CNc1nc(Nc2ccc3c(c2)CC(=O)N3)ncc1C(F)(F)F)S(C)(=O)=O,"enzyme activity, inhibitor",1 µM,inhibition,28.4%
COc1cc2ncnc(Nc3ccc(Oc4ccccc4)cc3C)c2cc1OC,"enzyme activity, inhibitor",1 µM,inhibition,6%
COc1cc(Nc2cnc(C#N)c(O[C@H](C)CN(C)C)n2)ncc1-c1cnn(C)c1,"enzyme activity, inhibitor, radiometric",10 µM,remaining activity,102%
